Here are results for 18 molecules from ChEMBL document CHEMBL4265988, “Molecular tools that block maturation of the nuclear lamin A and decelerate cancer cell migration” (Bioorg Med Chem, 2018).

Data set [1] addresses T1, CAAX prenyl protease 1 homolog (Homo sapiens) (UniProt O75844).
T1 sequence (whole entry): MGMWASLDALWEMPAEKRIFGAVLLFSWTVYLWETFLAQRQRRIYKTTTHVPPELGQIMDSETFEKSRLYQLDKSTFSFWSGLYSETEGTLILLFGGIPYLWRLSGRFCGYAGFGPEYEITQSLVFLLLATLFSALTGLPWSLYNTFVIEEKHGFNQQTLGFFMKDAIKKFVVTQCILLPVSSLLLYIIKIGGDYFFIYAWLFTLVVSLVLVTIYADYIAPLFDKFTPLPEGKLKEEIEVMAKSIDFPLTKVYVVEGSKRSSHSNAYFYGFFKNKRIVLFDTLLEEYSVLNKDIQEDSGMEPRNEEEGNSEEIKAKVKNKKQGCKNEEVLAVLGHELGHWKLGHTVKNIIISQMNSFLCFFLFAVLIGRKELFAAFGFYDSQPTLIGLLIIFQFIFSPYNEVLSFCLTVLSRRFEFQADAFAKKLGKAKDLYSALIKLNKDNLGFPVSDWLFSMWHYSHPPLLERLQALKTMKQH
In words: Inhibition of ZMPSTE24 in human U2OS cells assessed as increase in intracellular accumulation of prelamin A at 10 uM after 24 hrs by Western blot analysis relative to control. The format is cell-based. The gist of the method: (§1)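 Cells treated 24 h with 10 μM compound, lysates analysed by Western blot with prelamin A-specific antibody; prelamin A band normalised to tubulin and expressed relative to untreated control (set to 1); lopinavir run in parallel as reference.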
For orientation: A western blot detects proteins with antibodies after separation by electrophoresis.

The target in data set [2] is T1, CAAX prenyl protease 1 homolog (Homo sapiens). The data set is described as follows: Inhibition of ZMPSTE24 in human KP4 cells assessed as increase in intracellular accumulation of prenylated prelamin A at 10 uM after 24 hrs by Western blot analysis relative to control. The format is cell-based. The gist of the method: as §1
Data set [3] has the same target. The data set is described as follows: Inhibition of ZMPSTE24 in human SW1990 cells assessed as increase in intracellular accumulation of prenylated prelamin A at 10 uM after 24 hrs by Western blot analysis relative to control. The format is cell-based. The gist of the method:
as §1

The subject of data set [4] is KP-4. The data set is described as follows: Antimigratory activity against human KP4 cells at 10 uM after 10 days by crystal violet staining-based assay. The format is functional, cell-based. Summed up:
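Transmigration assay in KP-4 cells; test agents at single 10 μM, with lopinavir and 0.15% DMSO (vehicle) in buffer as controls.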

Data set [5] addresses T1, CAAX prenyl protease 1 homolog (Homo sapiens). In words: Inhibition of ZMPSTE24 in human HCT116 cells assessed as increase in intracellular accumulation of prenylated prelamin A at 10 uM after 24 hrs by Western blot analysis relative to control. The format is cell-based. The gist of the method: as §1
Data set [6] shares this target. The data set is described as follows: Inhibition of ZMPSTE24 in human HPAF2 cells assessed as increase in intracellular accumulation of prenylated prelamin A at 10 uM after 24 hrs by Western blot analysis relative to control. The format is cell-based. The gist of the method:
as §1

Data set [7] deals with HPAF-II. The data set is described as follows: Downregulation of MCM6 protein expression in human HPAF2 cells at 10 uM after 48 hrs by Western blot method. Format: ADME, cell-based.
Data set [8] has as its system KP-4. The data set is described as follows: Induction of p21 accumulation in human KP4 cells at 10 uM after 48 hrs by Western blot method. The format is cell-based. The conditions noted are these: kp-4, 48 h.
Data set [9] concerns KP-4. The data set is described as follows: Antiproliferative activity against human KP4 cells at 10 uM after 7 days by crystal violet staining-based assay. Format: cell-based. The conditions noted are these: kp-4, 168 h. The gist of the method:
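Proliferation assay in KP-4 cells, single concentration 10 μM.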

Data set [10] has as its system HPAF-II. The data set is described as follows: Induction of p21 accumulation in human HPAF2 cells at 10 uM after 48 hrs by Western blot method. Format: cell-based.
Data set [11] deals with KP-4. In words: Downregulation of MCM6 protein expression in human KP4 cells at 10 uM after 48 hrs by Western blot method. The format is ADME, cell-based. The conditions noted are these: kp-4, 48 h.

The source made the active and inactive calls. The calls are words filed in the database; no cut-off is given here.

Turning to `Cc1cc(C)cc(C(=O)N[C@H](C(=O)N[C@@H](Cc2ccccc2)C[C@H](O)[C@H](Cc2ccccc2)NC(=O)COc2c(C)cccc2C)C(C)C)c1`, in data set [1], the fold change (FC) stood at 3.4.

For the molecule `Cc1cccc(C)c1OCC(=O)N[C@@H](Cc1ccccc1)[C@@H](O)C[C@H](Cc1ccccc1)NC(=O)[C@@H](NC(=O)CC1CC1)C(C)C`, the fold change (FC) in [1] worked out at 3.

As for `Cc1cccc(C)c1OCC(=O)N[C@@H](Cc1ccccc1)[C@@H](O)C[C@H](Cc1ccccc1)NC(=O)[C@@H](NC(=O)c1ccc(Br)cn1)C(C)C`, the fold change (FC) in data set [1] turned out to be 2.1.

Turning to `COc1cc(C(=O)N[C@H](C(=O)N[C@@H](Cc2ccccc2)C[C@H](O)[C@H](Cc2ccccc2)NC(=O)COc2c(C)cccc2C)C(C)C)cc(C(F)(F)F)c1`, in [1], the fold change (FC) was 1.4.

On to `Cc1cccc(C)c1OCC(=O)N[C@@H](Cc1ccccc1)[C@@H](O)C[C@H](Cc1ccccc1)NC(=O)[C@@H](NC(=O)c1cc(C(F)(F)F)cc(C(F)(F)F)c1)C(C)C`, for which, in [1], the fold change (FC) came to 2.1.

Turning to `Cc1cccc(C)c1OCC(=O)N[C@@H](Cc1ccccc1)[C@@H](O)C[C@H](Cc1ccccc1)NC(=O)[C@@H](NC(=O)c1cc(Cl)cc(C(F)(F)F)c1)C(C)C`, the fold change (FC) in data set [1] came out at 2.4.

For `Cc1cccc(C)c1OCC(=O)N[C@@H](Cc1ccccc1)[C@@H](O)C[C@H](Cc1ccccc1)NC(=O)[C@@H](NC(=O)c1ccc2[nH]nnc2c1)C(C)C`, the fold change (FC) in data set [1] is 1.5.

Consider `Cc1cccc(C)c1OCC(=O)N[C@@H](Cc1ccccc1)[C@@H](O)C[C@H](Cc1ccccc1)NC(=O)[C@@H](NC(=O)Cc1ccc(Cl)cc1)C(C)C`, for which, in data set [1], the fold change (FC) was determined as 2.8.

Turning to `Cc1cccc(C)c1OCC(=O)N[C@@H](Cc1ccccc1)[C@@H](O)C[C@H](Cc1ccccc1)NC(=O)[C@@H](NC(=O)C1CCC(=O)N1)C(C)C` (some centres not stated), in data set [1], the fold change (FC) worked out at 3.2.

Turning to `Cc1cc(OC(F)(F)F)cc(C(=O)N[C@H](C(=O)N[C@@H](Cc2ccccc2)C[C@H](O)[C@H](Cc2ccccc2)NC(=O)COc2c(C)cccc2C)C(C)C)c1`, the fold change (FC) in [1] worked out at 2.7.

As to `Cc1cccc(C)c1OCC(=O)N[C@@H](Cc1ccccc1)[C@@H](O)C[C@H](Cc1ccccc1)NC(=O)[C@@H](NC(=O)Cc1cccnc1)C(C)C`, the fold change (FC) in data set [1] was 1.7.

For `COc1cc(Cl)cc(C(=O)N[C@H](C(=O)N[C@@H](Cc2ccccc2)C[C@H](O)[C@H](Cc2ccccc2)NC(=O)COc2c(C)cccc2C)C(C)C)c1`, in [1], the fold change (FC) is 2.7.

Take `C[C@H](NC(=O)C(Cc1ccccc1)CP(=O)(O)[C@H](Cc1ccccc1)NC(=O)OCc1ccccc1)C(=O)O` (some centres not stated): the inhibition entry in [1] is “inactive”.

For `Cc1cccc(C)c1OCC(=O)N[C@@H](Cc1ccccc1)[C@@H](O)C[C@H](Cc1ccccc1)NC(=O)[C@@H](NC(=O)c1ccc([N+](=O)[O-])o1)C(C)C`, the fold change (FC) in data set [1] was 2.5.

Regarding `Cc1cccc(C)c1OCC(=O)N[C@@H](Cc1ccccc1)[C@@H](O)C[C@H](Cc1ccccc1)NC(=O)[C@@H](NC(=O)c1ccnc(Cl)c1)C(C)C`, in [1], the fold change (FC) is 3.

In the case of `Cc1cccc(C)c1OCC(=O)N[C@@H](Cc1ccccc1)[C@@H](O)C[C@H](Cc1ccccc1)NC(=O)[C@H](C(C)C)N1CCCNC1=O`, the fold change (FC) was 2.5 in data set [2]; 4.9 in [3]; 1.4 in data set [5]; 1.2 to 2.1 in data set [1]; 2 in data set [6]. Moreover, the result in the data set with KP-4 [4] was inactive.

For `Cc1cccc(C)c1OCC(=O)N[C@@H](Cc1ccccc1)[C@@H](O)C[C@H](Cc1ccccc1)NC(=O)[C@@H](NC(=O)C1CCCCN1)C(C)C` (some centres not stated), the fold change (FC) in data set [1] turned out to be 2.

For the molecule `COC(=O)[C@H](C)NC(=O)C(Cc1ccccc1)CP(=O)(O)[C@H](Cc1ccccc1)NC(=O)OCc1ccccc1` (some centres not stated), the Activity result in the data set on HPAF-II [7], in the data set on KP-4 [8], in the data set with KP-4 [9], with HPAF-II [10] and with KP-4 [11] was “Non-Toxic” each time. Also, the fold change (FC) in data set [2] was found to be 3.6; in data set [3], 7.4; in data set [5], 2.2; in data set [6] it was 2.2. Moreover, the outcome in the data set with KP-4 [4] was Active.
